Test results taken from ChEMBL document CHEMBL4196050, “Design, synthesis, and biological evaluation of compounds with a new scaffold as anti-neuroinflammatory agents for the treatment of Alzheimer's disease” (Eur J Med Chem, 2018).
Active and inactive are the calls of the source. The calls are words filed in the database; no cut-off is given here.

Legend:
BV-2 [1] = test: Antineuroinflammatory activity in mouse BV2 cells assessed as inhibition of LPS-induced NO production pretreated for 30 mins followed by LPS stimulation and measured after 24 hrs by Griess assay; format: functional, cell-based
Summary of the method: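 BV2 microglia plated at 4 × 10⁵ cells/mL and grown 48 h, then medium replaced. Compounds at various concentrations given 30 min before LPS; incubated 24 h at 37 °C. Equal volume of Griess reagent added to medium, 10 min at room temperature, absorbance read at 540 nm. % inhibition = (F_L − F_C)/(F_L − F₀) × 100. IC50 by nonlinear regression, ≥3 independent experiments, mean SEM.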

BV-2 [2] = test: Antineuroinflammatory activity in mouse BV2 cells assessed as inhibition of LPS-induced TNFalpha production after 24 hrs by ELISA; format: functional, cell-based; conditions: BV-2, 24 h
Summary of the method: (§1)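 BV2 cells plated at 4 × 10⁵ cells/mL, grown 48 h, medium replaced with DMEM. Compound added first, then LPS; incubated 24 h at 37 °C. TNF-α or IL-1β in culture medium measured by ELISA. % inhibition = (F_L − F_C)/(F_L − F₀) × 100 against LPS-only and unstimulated cells. IC50 by nonlinear regression of ≥3 independent experiments, mean SEM.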

BV-2 [3] = test: Antineuroinflammatory activity in mouse BV2 cells assessed as inhibition of LPS-induced IL-1beta production after 24 hrs by ELISA; format: functional, cell-based; conditions: BV-2, 24 h; summary of the method: as §1
[4] = Permeability of the compound after 10 hrs by PAMPA; format: ADME; conditions: read-out: permeability
Summary of the method: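 PAMPA-BBB: filter coated with porcine brain lipid in dodecane (20 mg/mL); acceptor PBS/EtOH (7:3). DMSO stocks (5 mg/mL) diluted 50-fold in PBS/EtOH into donor wells. Sandwich left 10 h at 25 °C; acceptor concentration read by UV plate reader. Pe from volumes, filter area, time and acceptor/equilibrium absorbance. Means SD of ≥3 experiments; Pe > 4.7 × 10⁻⁶ cm/s taken as BBB-permeable.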

BV-2 [5] = test: Antineuroinflammatory activity in mouse BV2 cells assessed as inhibition of LPS-induced iNOS production pretreated for 30 mins followed by LPS stimulation for 16 hrs by Western blot analysis; format: functional, cell-based
[6] = target: T1, NF-kappa-B inhibitor alpha (Mus musculus) (UniProt Q9Z1E3); test: Inhibition of LPS-induced IkappaBalpha phosphorylation in mouse BV2 cells up to 10 uM preincubated for 30 mins followed by LPS-stimulation for 16 hrs by Western blot analysis; format: cell-based
T1 sequence (whole entry): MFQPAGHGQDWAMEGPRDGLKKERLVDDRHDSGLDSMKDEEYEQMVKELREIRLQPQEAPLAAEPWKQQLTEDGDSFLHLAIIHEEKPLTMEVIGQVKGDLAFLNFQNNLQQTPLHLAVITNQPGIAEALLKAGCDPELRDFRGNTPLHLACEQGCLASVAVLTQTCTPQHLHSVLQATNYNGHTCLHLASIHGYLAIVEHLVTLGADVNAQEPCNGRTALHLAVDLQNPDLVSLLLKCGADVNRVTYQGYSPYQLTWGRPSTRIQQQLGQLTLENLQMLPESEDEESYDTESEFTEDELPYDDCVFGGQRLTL
Summary of the method: (§2)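 BV2 cells in 6-well plates, with or without compound 30 min, then with or without LPS for 16 h. Lysed in RIPA with protease and phosphatase inhibitors; cytoplasmic and nuclear fractions separated; protein by BCA. Run on 10% SDS-PAGE, PVDF, milk/TBST block 2 h, primary antibody 4 °C overnight, secondary 2 h at room temperature, chemiluminescence. Phospho-ERK1/2 (Thr202/Tyr204), p38 (Thr180/Tyr182), JNK (Thr183/Tyr185), IκBα (Ser32); GAPDH and Lamin B references. Three independent experiments.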

[7] = target: Transcription factor p65 (Mus musculus) (UniProt Q04207); test: Inhibition of LPS-induced p65 translocation from cytoplasm to nucleus in mouse BV2 cells up to 10 uM preincubated for 30 mins followed by LPS-stimulation for 16 hrs by Western blot analysis; format: cell-based; summary of the method: as §2
[8] = target: Mitogen-activated protein kinase 1 and 3 (ERK2 and ERK1) (Mus musculus) (UniProt P63085+Q63844); test: Inhibition of LPS-induced ERK1/2 phosphorylation in mouse BV2 cells up to 10 uM preincubated for 30 mins followed by LPS-stimulation for 16 hrs by Western blot analysis; format: cell-based; summary of the method: as §2
Mus musculus = organism: Mus musculus; test: Inhibition of LPS-induced JNK phosphorylation in mouse BV2 cells up to 10 uM preincubated for 30 mins followed by LPS-stimulation for 16 hrs by Western blot analysis; format: cell-based; summary of the method: as §2
[9] = target: MAP kinase p38 (Mus musculus) (UniProt P47811+O08911+Q9WUI1+Q9Z1B7); test: Inhibition of LPS-induced p38 phosphorylation in mouse BV2 cells up to 10 uM preincubated for 30 mins followed by LPS-stimulation for 16 hrs by Western blot analysis; format: cell-based; summary of the method: as §2

Chain of Transcription factor p65 (Mus musculus) (Q04207 whole entry): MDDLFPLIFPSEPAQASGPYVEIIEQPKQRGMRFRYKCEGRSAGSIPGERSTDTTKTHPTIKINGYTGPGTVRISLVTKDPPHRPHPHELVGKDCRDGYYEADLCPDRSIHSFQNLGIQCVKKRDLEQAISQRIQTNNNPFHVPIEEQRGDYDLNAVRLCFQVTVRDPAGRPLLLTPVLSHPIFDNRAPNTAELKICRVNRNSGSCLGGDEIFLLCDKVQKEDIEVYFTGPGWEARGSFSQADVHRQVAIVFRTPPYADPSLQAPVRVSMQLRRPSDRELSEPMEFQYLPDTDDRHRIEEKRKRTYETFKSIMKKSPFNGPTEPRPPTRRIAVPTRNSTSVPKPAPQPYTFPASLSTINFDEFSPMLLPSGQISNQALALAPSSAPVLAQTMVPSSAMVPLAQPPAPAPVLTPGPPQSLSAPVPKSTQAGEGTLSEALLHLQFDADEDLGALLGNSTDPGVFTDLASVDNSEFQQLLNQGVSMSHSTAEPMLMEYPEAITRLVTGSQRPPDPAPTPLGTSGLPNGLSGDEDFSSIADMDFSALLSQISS
Chain of Mitogen-activated protein kinase 1 and 3 (ERK2 and ERK1) (Mus musculus) (P63085 whole entry, looked up): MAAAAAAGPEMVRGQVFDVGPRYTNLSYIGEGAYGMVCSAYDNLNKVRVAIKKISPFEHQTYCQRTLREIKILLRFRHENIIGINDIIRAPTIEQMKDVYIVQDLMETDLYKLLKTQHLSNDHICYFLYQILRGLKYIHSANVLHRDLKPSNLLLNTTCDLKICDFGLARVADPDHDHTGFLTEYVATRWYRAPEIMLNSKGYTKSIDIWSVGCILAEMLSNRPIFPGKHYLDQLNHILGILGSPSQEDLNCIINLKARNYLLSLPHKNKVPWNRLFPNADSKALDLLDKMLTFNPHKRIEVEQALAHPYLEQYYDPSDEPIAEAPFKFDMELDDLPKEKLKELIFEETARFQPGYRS
Chain of Mitogen-activated protein kinase 1 and 3 (ERK2 and ERK1) (Mus musculus) (Q63844 whole entry, looked up): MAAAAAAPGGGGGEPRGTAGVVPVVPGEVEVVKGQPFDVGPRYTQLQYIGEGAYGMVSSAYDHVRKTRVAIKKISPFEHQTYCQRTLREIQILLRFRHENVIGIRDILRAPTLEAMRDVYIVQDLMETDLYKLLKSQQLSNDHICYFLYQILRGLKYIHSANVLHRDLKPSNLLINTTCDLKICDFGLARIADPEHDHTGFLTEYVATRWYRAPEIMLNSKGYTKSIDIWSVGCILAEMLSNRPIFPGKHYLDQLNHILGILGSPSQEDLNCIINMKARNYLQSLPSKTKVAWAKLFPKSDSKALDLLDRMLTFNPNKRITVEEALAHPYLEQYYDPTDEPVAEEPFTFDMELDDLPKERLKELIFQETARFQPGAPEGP

Row | Structure (SMILES) | IC50 (BV-2 [1]) [µM] | IC50 (BV-2 [2]) [µM] | IC50 (BV-2 [3]) [µM] | Papp at 10 h [4] [×10⁻⁶ cm/s] | inhibition (BV-2 [5]) | inhibition [6] | inhibition [7] | inhibition [8] | inhibition (Mus musculus) | inhibition [9]
1 | O=C(/C(=C/c1ccccc1)c1ccc(F)cc1)N1CCN(c2ncccn2)CC1 | 8.1 | 15.2 | 10.2 | 11.2 |  |  |  |  |  | 
2 | COc1ccc(/C=C(/C(=O)N2CCN(c3ncccn3)CC2)c2ccccc2)cc1 | 9.5 | 16.9 | 3.4 | 10.3 |  |  |  |  |  | 
3 | COc1ccc(/C=C(/C(=O)N2CCN(c3ncccn3)CC2)c2ccc(F)cc2)cc1 | 23.1 | 41.3 | 42.9 | 10.5 |  |  |  |  |  | 
4 | O=C(/C(=C/c1ccc(Cl)cc1)c1ccc(F)cc1)N1CCN(c2ncccn2)CC1 | 25.1 | 17.8 | 36.4 | 7.8 |  |  |  |  |  | 
5 | COc1ccc(/C=C(/C(=O)N2CCN(c3ncccn3)CC2)c2cccc(C(F)(F)F)c2)cc1 | 22.4 | 26.5 | 15.2 | 14.7 |  |  |  |  |  | 
6 | COc1ccc(O)c(/C=C(/C(=O)N2CCN(c3ncccn3)CC2)c2cccc(C(F)(F)F)c2)c1 | 42.6 | > 50 | > 50 | 12.7 |  |  |  |  |  | 
7 | O=C(/C(=C/c1cccc(Cl)c1)c1ccccc1)N1CCN(c2ncccn2)CC1 | 12.6 | 16.2 | 7.8 | 11.2 |  |  |  |  |  | 
8 | O=C(/C(=C/c1ccc(Cl)cc1)c1ccccc1)N1CCN(c2ncccn2)CC1 | > 50 | > 50 | > 50 | 7.4 |  |  |  |  |  | 
9 | O=C(/C(=C/c1cccc(Cl)c1)c1ccc(F)cc1)N1CCN(c2ncccn2)CC1 | 11 | 9.4 | 11.9 | 9.4 |  |  |  |  |  | 
10 | O=C(/C(=C/c1ccccc1)c1ccccc1)N1CCN(c2ncccn2)CC1 | 17.8 | 35.4 | > 50 | 14.3 |  |  |  |  |  | 
11 | O=C(/C(=C/c1cccc(Cl)c1)c1cccc(C(F)(F)F)c1)N1CCN(c2ncccn2)CC1 | 37.2 | 26.7 | 15.2 | 10.7 |  |  |  |  |  | 
12 | COc1ccccc1/C=C(/C(=O)N1CCN(c2ncccn2)CC1)c1ccc(F)cc1 | 9.9 | 23.7 | 18.4 | 13.8 |  |  |  |  |  | 
13 | COc1ccccc1/C=C(/C(=O)N1CCN(c2ncccn2)CC1)c1ccccc1 | 7.9 | 21.3 | 31.6 | 12.3 |  |  |  |  |  | 
14 | O=C(/C(=C/c1ccccc1Cl)c1cccc(C(F)(F)F)c1)N1CCN(c2ncccn2)CC1 | 19.9 | 25.1 | 18.4 | 15.1 |  |  |  |  |  | 
15 | O=C(/C(=C/c1ccccc1Cl)c1ccc(F)cc1)N1CCN(c2ncccn2)CC1 | 7.3 | 10.9 | 5.2 | 11.3 |  |  |  |  |  | 
16 | Oc1ccc(/C=C/c2cc(O)cc(O)c2)cc1 [RESVERATROL] | 11.1 | 9.5 | 8.7 | 1.1 |  |  |  |  |  | 
17 | O=C(/C(=C/c1ccc(F)cc1)c1cccc(C(F)(F)F)c1)N1CCN(c2ncccn2)CC1 | 15.6 | 19.8 | 31.2 | 12.3 |  |  |  |  |  | 
18 | O=C(/C(=C/C=C/c1ccccc1)c1cccc(C(F)(F)F)c1)N1CCN(c2ncccn2)CC1 | 1 | 2.6 | 0.5 | 12.6 | Dose-dependent effect | inactive | inactive | Active | Active | Active
19 | O=C(/C(=C/c1ccc(F)cc1)c1ccc(F)cc1)N1CCN(c2ncccn2)CC1 | > 50 | 37.5 | 25.7 | 14.3 |  |  |  |  |  | 
20 | COc1ccc(O)c(/C=C(/C(=O)N2CCN(c3ncccn3)CC2)c2ccccc2)c1 | 48.1 | 36.4 | 11.4 | 14.1 |  |  |  |  |  | 
21 | O=C(/C(=C/c1ccccc1)c1cccc(C(F)(F)F)c1)N1CCN(c2ncccn2)CC1 | 39.8 | > 50 | 25.3 | 7.2 |  |  |  |  |  | 
22 | O=C(/C(=C/C=C/c1ccccc1)c1ccc(F)cc1)N1CCN(c2ncccn2)CC1 | 7.9 | 5.9 | 2.4 | 14.9 |  |  |  |  |  | 
23 | COc1ccccc1/C=C(/C(=O)N1CCN(c2ncccn2)CC1)c1cccc(C(F)(F)F)c1 | 31.7 | 34.7 | 41.2 | 9.7 |  |  |  |  |  | 
24 | COc1ccc(O)c(/C=C(/C(=O)N2CCN(c3ncccn3)CC2)c2ccc(F)cc2)c1 | 46.8 | > 50 | > 50 | 6.4 |  |  |  |  |  | 
25 | O=C(/C(=C/c1ccc(C(F)(F)F)cc1)c1ccc(F)cc1)N1CCN(c2ncccn2)CC1 | 3 | 6.6 | 8.9 | 7.6 |  |  |  |  |  | 
26 | O=C(/C(=C/c1ccccc1Cl)c1ccccc1)N1CCN(c2ncccn2)CC1 | 10.1 | 17.6 | 9.3 | 9.4 |  |  |  |  |  | 
27 | O=C(/C(=C/c1ccc(C(F)(F)F)cc1)c1cccc(C(F)(F)F)c1)N1CCN(c2ncccn2)CC1 | 6.5 | 6.9 | 4.2 | 9.3 |  |  |  |  |  | 
28 | O=C(/C(=C/c1ccc(C(F)(F)F)cc1)c1ccccc1)N1CCN(c2ncccn2)CC1 | 14.9 | 21.6 | 11.3 | 8.2 |  |  |  |  |  | 
29 | O=C(/C(=C/c1ccc(Cl)cc1)c1cccc(C(F)(F)F)c1)N1CCN(c2ncccn2)CC1 | 26.9 | 43.1 | 21.9 | 5.1 |  |  |  |  |  | 
